Consider 18 compounds from ChEMBL document CHEMBL1149211, “Synthesis of 1,7-annulated indoles and their applications in the studies of cyclin dependent kinase inhibitors” (Bioorg Med Chem Lett, 2004).

pIC50: −log10 of the molar value. ≈ marks a conversion by molar mass, not a printed value.

The target of data set [1] is Cyclin-dependent kinase 4 (Homo sapiens) (UniProt P11802). The experiment in a line: Inhibition of CDK4-specific Rb-S780 phosphorylation of HCT116 cells at 1xIC50 for 24 hr. The note with it: HCT-116. The format is functional, cell-based. Put shortly:
(§1)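 HCT-116 colon carcinoma cells treated 24 h with compound at 1× and 2× its antiproliferation IC50; Rb phosphorylation at Ser780 measured by Western blot with phospho-specific antibody; value expressed as % pRb inhibition.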

Data set [2] has the same target. Briefly: Inhibition of CDK4-specific Rb-S780 phosphorylation of HCT116 cells at 2xIC50 for 24 hr. Type of data set: functional, cell-based. As to conditions: HCT-116. Put shortly:
as §1

For data set [3], the system named is HCT-116. Briefly: Antiproliferative activity against HCT116 (human colon carcinoma) cell line. The format is functional, cell-based.
Data set [4] is described as follows: Solubility measured in 10% solution in EtOH. Type of data set: physicochemical. The note with it: read-out: S. The gist of the method:
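Solubility determined in 10% solutol in ethanol.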

The subject of data set [5] is HCT-116. Briefly: G1 cell cycle arrest (fold increase over control) in HCT116 cells at IC50. Type of data set: functional, Homo sapiens. The gist of the method:
(§2)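 HCT-116 cells exposed to compound for 24 h, then analysed by flow cytometry; G1 arrest expressed as fold increase of G1 population over untreated control.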

Data set [6] concerns HCT-116. The experiment in a line: G1 cell cycle arrest (fold increase over control) in HCT116 cells at 3*IC50. The format is functional, Homo sapiens. Put shortly:
as §2

The test system of a further data set is NCI-H460. The experiment in a line: Antiproliferative activity against NCIH-460 (human lung) cell line. Type of data set: functional, cell-based.
Data set [7] concerns the target T1, Cyclin-dependent kinase 4/cyclin D1 (Homo sapiens, UniProt P11802). The experiment in a line: Inhibition of Cyclin D1-cyclin-dependent kinase 4. The format is protein-complex assay. The gist of the method: (§3)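 Cyclin D1/CDK4 enzyme inhibition determined by measuring phosphorylation of Rb protein; staurosporine included as standard; IC50 derived.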
Data set [8] concerns the target cAMP-dependent protein kinase (PKA) (Homo sapiens, UniProt P22694+P17612+P22612). The experiment in a line: Inhibition of protein kinase A mediated histone phosphorylation. Type of data set: protein assay. The gist of the method:
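PKA enzyme assay measuring phosphorylation of histone substrate; staurosporine used as standard; IC50 reported.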

Data set [9] addresses Cyclin-dependent kinase 2/cyclin E (Homo sapiens, UniProt P24941). The experiment in a line: Inhibition of Cyclin E-cyclin-dependent kinase 2 mediated RbING-phosphorylation. The format is protein-complex assay. The gist of the method: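 Cyclin E/CDK2 enzyme assay following substrate phosphorylation, with Rb^ING as substrate; staurosporine run as standard; IC50 reported.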

For data set [10], the target named is T1, Cyclin-dependent kinase 4/cyclin D1. Briefly: Inhibition of Cyclin D1-cyclin-dependent kinase 4 mediated Rb21-phosphorylation. Type of data set: protein-complex assay. As to conditions: in the assay text read “RbING-phosphorylation” for “Rb21-phosphorylation”. The gist of the method: as §3

Chain of Cyclin-dependent kinase 4 (Homo sapiens) (P11802 whole entry): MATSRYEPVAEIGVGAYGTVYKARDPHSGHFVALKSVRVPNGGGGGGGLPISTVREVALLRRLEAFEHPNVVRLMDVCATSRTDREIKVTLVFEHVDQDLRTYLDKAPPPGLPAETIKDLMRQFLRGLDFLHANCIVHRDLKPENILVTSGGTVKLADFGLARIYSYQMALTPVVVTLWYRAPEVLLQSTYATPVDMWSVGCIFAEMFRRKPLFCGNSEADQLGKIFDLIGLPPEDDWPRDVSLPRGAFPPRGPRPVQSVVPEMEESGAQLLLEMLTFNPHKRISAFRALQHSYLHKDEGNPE
T1 sequence (P11802 whole entry): as above
T1 sequence (P24385 whole entry, further chain): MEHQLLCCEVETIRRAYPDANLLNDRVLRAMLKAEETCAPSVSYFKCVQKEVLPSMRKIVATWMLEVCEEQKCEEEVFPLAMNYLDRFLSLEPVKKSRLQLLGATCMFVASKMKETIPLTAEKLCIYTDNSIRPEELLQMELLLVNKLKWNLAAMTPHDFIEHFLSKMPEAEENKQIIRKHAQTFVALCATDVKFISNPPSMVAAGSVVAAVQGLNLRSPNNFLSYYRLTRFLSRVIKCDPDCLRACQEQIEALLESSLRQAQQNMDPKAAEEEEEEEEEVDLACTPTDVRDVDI

On to `O=C1NC(=O)c2c1c1c3ccccc3[nH]c1c1c2c2cccc3c2n1CC(CO)CC3` (stereo not given), for which the results for the inhibition in [1] and in [2] were 71% and 85%, respectively. Further, the pIC50 with HCT-116 [3] was 6.27; with NCI-H460 it was 6.48; in data set [7], 6.90. Also, the solubility in [4] is 1070 µg/mL (≈ 2610 µM). Further, the figures for the Fold increase in the data set on HCT-116 [5] and in the data set on HCT-116 [6] were 1.8 and 1.9, respectively.
In the case of `O=C1NC(=O)c2c1c1c3ccc(C(F)(F)F)cc3[nH]c1c1c2c2cccc3c2n1CC(CO)C3` (stereo not given), in data set [8], the IC50 was above 2000 nM. For the same compound, the pIC50 was 5.90 in the data set on HCT-116 [3], 6.16 in the data set with NCI-H460 and 7.64 in data set [7]. Besides, the solubility in data set [4] came to 4810 µg/mL (≈ 10400 µM). Also, the Fold increase in the data set on HCT-116 [5] came to 1.34; in the data set on HCT-116 [6] it was 1.47.
In the case of `O=C1NC(=O)c2c1c1c3ccccc3[nH]c1c1c2c2cccc3c2n1C(CO)CC3` (stereo not given), the figures for the inhibition in data set [1] and in data set [2] were 53% and 65%, respectively. Also, the pIC50 was 6.66 in data set [9], 6.04 in the data set with HCT-116 [3], 6.09 with NCI-H460 and 7.74 in data set [7]. In [8], this compound came in with an IC50 of 858 nM. Moreover, in data set [4], the solubility was determined as 570 µg/mL (≈ 1440 µM). The Fold increase in the data set with HCT-116 [5] worked out at 1.32; in the data set on HCT-116 [6], 1.51.
With `O=C1NC(=O)c2c1c1c3ccc(Br)cc3[nH]c1c1c2c2cccc3c2n1CC(CO)C3` (stereo not given), the values for the inhibition in [1] and in data set [2] were 56% and 74%, respectively. Further, the pIC50 is below 5.70 in data set [9], 6.30 in the data set on HCT-116 [3], 6.44 in the data set on NCI-H460 and 8.00 in data set [7]. This compound also came in with an IC50 in data set [8] above 2000 nM. In addition, in [4], the solubility turned out to be 830 µg/mL (≈ 1750 µM). Moreover, the Fold increase in the data set on HCT-116 [5] worked out at 1.6.
As to `CN(C)CC1Cc2cccc3c(C4=C(c5c[nH]c6ccccc56)C(=O)NC4=O)cn(c23)C1` (stereo not given), the results for the pIC50 (in the data set on HCT-116 [3]; in the data set on NCI-H460; in data set [7]) were 6.11, 5.32 and 6.05, respectively. Also, the Fold increase with HCT-116 [5] is 1; in the data set on HCT-116 [6] it was 1.17.
Turning to `COc1ccc2c(c1)[nH]c1c2c2c(c3c4cccc5c4n(c13)CC(CO)C5)C(=O)NC2=O` (stereo not given), the results for the inhibition in data set [1] and in data set [2] were 69% and 77%, respectively. For the same compound, the pIC50 was 6.55 in data set [9], 5.74 in the data set on HCT-116 [3], 5.71 in the data set on NCI-H460 and 7.82 in data set [7]. In [8], this compound showed an IC50 above 2000 nM. Also, the solubility in data set [4] stood at 490 µg/mL (≈ 1150 µM). Further, the Fold increase with HCT-116 [5] came out at 1.8; with HCT-116 [6], 2.
Consider `O=C1NC(=O)c2c1c1c3ccccc3[nH]c1c1c2c2cccc3c2n1CCC3CO` (stereo not given), for which the inhibition amounted to 0% in [1] and 23% in data set [2]. The IC50 in [8] was above 2000 nM. The pIC50 in the data set with HCT-116 [3] was 6.43; with NCI-H460, 6.27; in data set [7] it was 7.51. Moreover, the results for the Fold increase in the data set with HCT-116 [5] and in the data set with HCT-116 [6] were 1.17 and 1.44, respectively.
The compound `CNCC1Cc2cccc3c(C4=C(c5c[nH]c6cc(F)ccc56)C(=O)NC4=O)cn(c23)C1.Cl` (stereo not given) yielded an IC50 in [8] of 383 nM. Also, the pIC50 was 5.76 with HCT-116 [3], 5.29 with NCI-H460 and 8.10 in data set [7].
`O=C1NC(=O)c2c1c1c3ccccc3ccc1c1c2c2cccc3c2n1CCC3CO` (stereo not given) gave an IC50 in data set [8] above 2000 nM. The pIC50 in the data set on HCT-116 [3] is 5.90; with NCI-H460, 5.76; in [7], 6.68. For the same compound, the Fold increase with HCT-116 [5] was determined as 1.2; with HCT-116 [6], 1.3.
Turning to `O=C1NC(=O)c2c1c1c3ccc(F)cc3[nH]c1c1c2c2cccc3c2n1CC(CO)C3` (stereo not given), the inhibition in data set [1] was determined as 25%; in [2], 53%. Besides, the pIC50 in data set [9] is 6.85; with HCT-116 [3], 6.44; with NCI-H460 it was 6.37; in data set [7], 7.66. In [8], this compound came in with an IC50 above 2000 nM. Besides, the solubility in [4] was 890 µg/mL (≈ 2150 µM). The results for the Fold increase with HCT-116 [5] and with HCT-116 [6] were 1.67 and 2.32, respectively.
For the compound `Cn1ccc2ccc3c(c4c(c5c6cccc7c6n(c35)CC(CO)C7)C(=O)NC4=O)c21` (stereo not given), the pIC50 in [9] was 6.19; in the data set on HCT-116 [3], 6.17; with NCI-H460, 6.68; in data set [7], 7.08. Moreover, the results for the Fold increase with HCT-116 [5] and with HCT-116 [6] were 1.13 and 2.25, respectively.
Turning to `O=C1NC(=O)c2c1c1c3ccccc3[nH]c1c1c2c2cccc3c2n1CC(CO)C3` (stereo not given), the figures for the inhibition in [1] and in [2] were 21% and 55%, respectively. Further, the pIC50 in data set [9] is 6.66; with HCT-116 [3] it was 6.04; in the data set with NCI-H460, 6.02; in data set [7] it was 7.15. The same compound registered an IC50 in data set [8] above 2000 nM. The solubility in data set [4] worked out at 120 µg/mL (≈ 303 µM). Besides, the Fold increase was determined as 2.04 in the data set with HCT-116 [5] and 1.95 in the data set on HCT-116 [6].
For `NC(=O)[C@@H]1CCCN1CC1Cc2cccc3c(C4=C(c5c[nH]c6cc(F)ccc56)C(=O)NC4=O)cn(c23)C1` (stereo not given in full), the pIC50 in data set [10] was below 5.70; with HCT-116 [3], below 5.00; in the data set on NCI-H460, below 5.00.
For `O=C1NC(=O)c2c1c1c3ccccc3ccc1c1c2c2cccc3c2n1CC(CO)C3` (stereo not given), the pIC50 in [9] is below 5.70; in the data set on HCT-116 [3], 6.03; in the data set on NCI-H460 it was 6.13; in data set [7], 7.14. The compound further displayed an IC50 in data set [8] above 2000 nM. The figures for the Fold increase with HCT-116 [5] and with HCT-116 [6] were 1.14 and 1.64, respectively.
For the compound `O=C1NC(=O)C(c2cn3c4c(cccc24)CC(CCl)C3)=C1c1c[nH]c2cc(F)ccc12` (stereo not given), in data set [8], the IC50 is above 20000 nM. The negative logarithm of the IC50 (pIC50) in the data set on HCT-116 [3] is 5.49; with NCI-H460, 5.25; in data set [7], 7.19.
Turning to `O=C1NC(=O)c2c1c1c3ccccc3ccc1c1c2c2cccc3c2n1C(CO)CC3` (stereo not given), the IC50 in [8] is above 2000 nM. In addition, the pIC50 in the data set with HCT-116 [3] is 5.95; with NCI-H460 it was 6.27; in data set [7] it was 6.76. Also, in [4], the solubility was 2780 µg/mL (≈ 6840 µM). In addition, the values for the Fold increase with HCT-116 [5] and in the data set on HCT-116 [6] were 1.17 and 1.32, respectively.
For the compound `O=C1NC(=O)c2c1c1c3ccc(F)cc3[nH]c1c1c2c2cccc3c2n1C(CO)CC3` (stereo not given), the pIC50 in data set [9] is 7.10; in the data set with HCT-116 [3] it was 6.09; in the data set with NCI-H460, 6.59; in data set [7], 8.70. Also, the IC50 in data set [8] stood at 3020 nM. Also, the solubility in data set [4] amounted to 620 µg/mL (≈ 1500 µM). Moreover, the Fold increase came out at 1.7 with HCT-116 [5] and 2.12 in the data set with HCT-116 [6].
For the compound `COC(=O)CC(NCC1Cc2cccc3c(C4=C(c5c[nH]c6cc(F)ccc56)C(=O)NC4=O)cn(c23)C1)C(=O)OC` (stereo not given), the pIC50 is below 5.00 in the data set on HCT-116 [3], below 5.00 with NCI-H460 and 6.17 in data set [7].

Broadly, the inhibition is the drop in the measured response relative to a control, in per cent. What is called pIC50 is the negative decadic logarithm of the IC50, by convention in mol/L. In general, IC50 refers to the concentration needed to halve the response being measured. The low end stands for greater potency in that assay, the high end for weaker potency in that assay.
